Calls of active or inactive are those of the source. No cut-off for these calls is given here.
Assays:
HL-60 = test: Antiproliferative activity against human HL60 cells; assay type: functional, cell-based
Summary of the method: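 Human myeloid leukemia HL-60 cells; antiproliferative IC50 (µM) by a previously described protocol, each series repeated independently at least two to three times.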

Tubulin (Homo sapiens) [1] = target: T1, Tubulin (Homo sapiens) (UniProt P68371+Q9H4B7+P0DPH7+P68366+Q13509+Q71U36+P04350+Q3ZCM7+P07437+P68363+Q9BQE3+Q6PEY2+Q13885+Q9BVA1+Q9BUF5); test: Inhibition of tubulin polymerization at 10 ug/ml; assay type: protein-complex assay
Summary of the method: (§1)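 Kit-based tubulin assembly assay with compounds dissolved in DMSO. All components go into wells held at 0 °C and a baseline is set at 340 nm. Assembly is read at 0 °C and then at 37 °C. Results are percent inhibition against a vehicle control at each tested concentration.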

Tubulin (Homo sapiens) [2] = target: T1, Tubulin (Homo sapiens); test: Inhibition of tubulin polymerization at 20 ug/ml; assay type: protein-complex assay
Tubulin (Homo sapiens) [3] = target: T1, Tubulin (Homo sapiens); test: Inhibition of tubulin polymerization at 1 ug/ml; assay type: protein-complex assay; summary of the method: as §1
Tubulin (Homo sapiens) [4] = target: T1, Tubulin (Homo sapiens); test: Inhibition of tubulin polymerization at 3 ug/ml; assay type: protein-complex assay; summary of the method: as §1

Row | Compound | IC50 (HL-60) | further results
1 | COC(=O)c1ccc(Oc2ccc(OC)cc2)c([N+](=O)[O-])c1 | > 20 µM | –
2 | COC(=O)c1cccc(Oc2ccc(C#N)cc2)c1 | > 20 µM | –
3 | COC(=O)c1ccc(Oc2ccc(OC)cc2)c(I)c1 | > 20 µM | –
4 | COc1ccc(Oc2ccc(C(=O)N(C)OC)cc2)cc1F | > 30 µM | –
5 | COC(=O)c1ccc(Oc2ccc(OC)c(OC)c2)c([N+](=O)[O-])c1 | > 20 µM | –
6 | COc1cccc(OC)c1Oc1ccc(C#N)cc1 | > 20 µM | –
7 | CCOC(=O)c1ccc(Oc2ccc(C#N)cc2)cc1 | > 20 µM | –
8 | COc1cccc(OC)c1Oc1ccc(N(C)C)cc1 | 11.4 µM | inhibition (Tubulin (Homo sapiens) [1]): 12.5%
9 | COc1ccc(Oc2ccc(C(=O)NCCc3ccccc3)cc2)cc1F | 20.6 µM | –
10 | COC(=O)c1ccc(Oc2ccc(OC)cc2)c(N)c1 | > 20 µM | –
11 | COC(=O)c1cccc(Oc2ccc(OC)c(F)c2)c1 | > 20 µM | –
12 | COc1ccc(Oc2ccc(C(=O)NC3CC3)cc2)cc1F | 14.1 µM | inhibition (Tubulin (Homo sapiens) [1]): 8.7%
13 | COc1ccc(Oc2c(OC)cccc2OC)cc1F | > 20 µM | –
14 | COC(=O)c1cccc(Oc2ccc(OC)cc2)c1 | > 20 µM | –
15 | COC(=O)c1ccc(Oc2ccc(OC)c(OC)c2)c(I)c1 | 5.62 µM | Activity (Tubulin (Homo sapiens) [1]): inactive
16 | COc1ccc(S(=O)(=O)Nc2cccnc2Nc2ccc(O)cc2)cc1 [ABT-751] | 0.34 µM | inhibition (Tubulin (Homo sapiens) [3]): 40%; inhibition (Tubulin (Homo sapiens) [1]): 96.3%; inhibition (Tubulin (Homo sapiens) [4]): 74.6%
17 | COc1ccc(Oc2ccc(C(=O)O)cc2)cc1F | > 30 µM | –
18 | COC(=O)c1ccc(Oc2ccc(OC)c(OC)c2)c(N)c1 | > 20 µM | –

Second part, led by results:

Row | IC50 (HL-60) | Compound | further results
19 | 3.5 µM | CCOC(=O)c1ccc(Oc2ccc(OC)c(F)c2)cc1 | inhibition (Tubulin (Homo sapiens) [1]): 12.5%
20 | > 20 µM | CCOC(=O)c1ccc(Oc2ccc(N(C)C)cc2)cc1 | –
21 | > 30 µM | CCOC(=O)c1ccc(Oc2ccc(F)c(F)c2)cc1 | –
22 | > 30 µM | CCOC(=O)c1ccc(Oc2ccc(N(C)C)cc2)cc1O | –
23 | > 30 µM | CCOC(=O)c1ccc(Oc2ccc(OC)c(F)c2)cc1O | –
24 | 1.5 µM | CCOC(=O)c1ccc(Oc2ccc(OC)c(OC)c2)cc1O | inhibition (Tubulin (Homo sapiens) [2]): 13.3%; inhibition (Tubulin (Homo sapiens) [1]): 5.5%
25 | > 30 µM | CCOC(=O)c1ccc(Oc2ccc(F)c(F)c2)cc1O | –
26 | > 20 µM | CCOC(=O)c1ccc(Oc2ccc(OC)cc2)cc1 | –
27 | > 20 µM | COC(=O)c1cccc(Oc2ccc(N(C)C)cc2)c1 | –
28 | > 20 µM | CCOC(=O)c1ccc(Oc2ccc(OC)c(OC)c2)cc1 | –
29 | > 20 µM | CCOC(=O)c1ccc(Oc2ccc(Cl)cc2)cc1 | –
30 | > 30 µM | CCOC(=O)c1ccc(Oc2ccc(OC)cc2)cc1O | –

From ChEMBL document CHEMBL1139136, “Synthesis of novel diaryl ethers and their evaluation as antimitotic agents” (Bioorg Med Chem Lett, 2007)
